Assay results published in ChEMBL document CHEMBL4373710, “DNA Structural Alteration Leading to Antibacterial Properties of 6-Nitroquinoxaline Derivatives” (J Med Chem, 2019).
Converted amounts (≈) assume the structure as drawn. The source made the active and inactive calls. The calls are words filed in the database; no cut-off is given here.

Experiments:
HEK293 = test: Cytotoxicity against HEK293 cells measured after 24 hrs by MTT assay; type: cell-based; settings: Homo sapiens, HEK293, 24 h
How it was run: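 HEK 293 cells, 4000/well, seeded overnight in DMEM + 10% FBS at 37°C in CO2; compound dose series for 24 h (final DMSO <0.5%, DMSO-only control). MTT at 1 mg/mL final for 3 h, formazan dissolved in DMSO, absorbance 595 nm; IC50 from triplicate OD data.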

Pseudomonas aeruginosa = test: Antibacterial activity against Pseudomonas aeruginosa MTCC1688 by broth microdilution assay; type: functional
How it was run: (§1)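 Broth microdilution per CLSI; 5×10^5 cfu/mL bacteria in LB broth; compounds from DMSO stocks, final DMSO under 0.6%, with DMSO control. Plates incubated at the strain's recommended growth temperature and time; growth read as OD600.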

Escherichia coli = test: Antibacterial activity against Escherichia coli MTCC1916 by broth microdilution assay; type: functional; how it was run: as §1
[1] = Antibacterial activity against Arthrobacter chlorophenolicus A6MTCC3706 by broth microdilution assay; type: functional; settings: Pseudarthrobacter chlorophenolicus; how it was run: as §1
Staphylococcus aureus = test: Antibacterial activity against Staphylococcus aureus MTCC737 measured after 6 hrs by broth microdilution assay; type: functional; settings: MTCC737, 6 h; how it was run: as §1
[2] = system: Staphylococcus epidermidis; test: Antibacterial activity against Staphylococcus epidermidis MTCC3615 by broth microdilution assay; type: functional; how it was run: as §1
DNA [3] = test: Inhibition of ethidium bromide binding to Staphylococcus aureus DNA assessed as Stern-Volmer quenching constant by fluorescence assay; type: nucleic-acid assay
How it was run: (§2)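 Fluorescence intercalator displacement: S. aureus genomic DNA 10 µM plus EtBr 5 µM in 10 mM NaP pH 7, 10 mM NaCl, 1% DMSO, at 25 and 37 °C; titrated with 2.5–100 µM compound. Excitation 480 nm, emission 520–700 nm, inner-filter corrected, triplicates; Stern–Volmer analysis, F0/F = 1 + Ksv[Q].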

[4] = Binding affinity to pCDNA 3.1 (unknown origin) assessed as DNA unwinding effect at 1:1 to 5:1 compound to DNA ratio measured after 16 hrs by EtBr staining agarose gel shift assay
How it was run: (§3)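 pCDNA3.1 plasmid (amplified in E. coli DH5α), 40 µM, in 50 mM NaP pH 7, 10 mM NaCl, mixed with compound at set compound:DNA base-pair ratios; 16 h at 37°C. Run on 1% agarose at 50 V ~3 h, stained with EtBr 1 µg/mL for 5 min, imaged.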

Calf thymus DNA [5] = test: Binding affinity to calf thymus DNA by isothermal titration calorimetric analysis; type: nucleic-acid assay; settings: Bos taurus
Calf thymus DNA [6] = test: Binding affinity to calf thymus DNA assessed as change in B-DNA structure at 265 nm by circular dichroism method; type: nucleic-acid assay; settings: Bos taurus
Calf thymus DNA [7] = test: Binding affinity to calf thymus DNA assessed as appearance of induced CD at […] by circular dichroism method; type: nucleic-acid assay; settings: Bos taurus
DNA [8] = test: Inhibition of ethidium bromide binding to Staphylococcus aureus DNA by fluorescence assay; type: nucleic-acid assay; how it was run: as §2
[9] = Selectivity index, ratio of IC50 for HEK293 cells to MIC for Staphylococcus aureus MTCC737; type: toxicity; settings: human, read-out: Selectivity Index
[10] = Binding affinity to pCDNA 3.1 (unknown origin) assessed as DNA unwinding effect at 5:1 compound to DNA ratio measured after 16 hrs by EtBr staining agarose gel shift assay; how it was run: as §3
[11] = Binding affinity to pCDNA 3.1 (unknown origin) assessed as DNA condensation at 5:1 compound to DNA ratio measured after 16 hrs by EtBr staining agarose gel shift assay; how it was run: as §3
[12] = Binding affinity to pCDNA 3.1 (unknown origin) assessed as DNA unwinding effect at 1:1 compound to DNA ratio measured after 16 hrs by EtBr staining agarose gel shift assay; how it was run: as §3
Calf thymus DNA [13] = test: Binding affinity to calf thymus DNA assessed as change in B-DNA structure at 15 to 60 uM by circular dichroism method; type: nucleic-acid assay; settings: Bos taurus
Calf thymus DNA [14] = test: Binding affinity to calf thymus DNA assessed as appearance of induced CD at 15 to 60 uM by circular dichroism method; type: nucleic-acid assay; settings: Bos taurus
[15] = Binding affinity to pCDNA 3.1 (unknown origin) assessed as DNA unwinding effect up to 6:1 compound to DNA ratio measured after 16 hrs by EtBr staining agarose gel shift assay; how it was run: as §3
[16] = Solubility of the compound in pH 7 phosphate buffer at 100 uM by UV absorption spectra analysis; type: physicochemical; settings: pH 7, 100 µM
DNA [17] = test: Binding affinity to Escherichia coli pBR322 DNA assessed as DNA compaction up to 5:1 compound to DNA ratio by atomic force microscopic analysis; type: nucleic-acid assay
How it was run: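 Supercoiled pBR322 plasmid treated with compound at [compound]:[DNA bp] ratios from 0.5:1 up to 5:1, imaged by AFM; DNA height measured.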

Compound | MIC (Pseudomonas aeruginosa) [µg/mL] | MIC (Escherichia coli) [µg/mL] | MIC [1] [µg/mL] | MIC (Staphylococcus aureus) [µg/mL] | MIC [2] [µg/mL] | IC50 (HEK293) [µg/mL] | further results
CN(C)CCCNc1nc2cc([N+](=O)[O-])ccc2nc1NCc1cccc(C(F)(F)F)c1 | > 200 | 34.3 (≈ 76.5 µM) | 1.57 (≈ 3.5 µM) | 0.89 (≈ 1.98 µM) | 0.89 (≈ 1.98 µM) | 7.99 (≈ 17.8 µM) | KSV (DNA [3]): 1.7 ×10⁴ /M; Activity [4]: Active; Ka (Calf thymus DNA [5]): 3.06 ×10⁴ /M; Activity (Calf thymus DNA [6]): Dose-dependent effect; Activity (Calf thymus DNA [7]): Dose-dependent effect; inhibition (DNA [8]): Dose-dependent effect; selectivity ratio [9]: 9
CN(C)CCCCNc1nc2cc([N+](=O)[O-])ccc2nc1NCc1ccc(C(F)(F)F)cc1 | > 230 | 2.31 (≈ 4.99 µM) | 3.47 (≈ 7.5 µM) | 3.47 (≈ 7.5 µM) | 3.47 (≈ 7.5 µM) | 9.73 (≈ 21 µM) | –
CN1CCN(c2nc3cc([N+](=O)[O-])ccc3nc2NCc2ccc(C(F)(F)F)cc2)CC1 | > 220 | > 220 | 4.46 (≈ 9.99 µM) | 4.46 (≈ 9.99 µM) | 4.46 (≈ 9.99 µM) | 6.99 (≈ 15.7 µM) | –
CN1CCN(CCCNc2nc3cc([N+](=O)[O-])ccc3nc2NCc2ccc(C(F)(F)F)cc2)CC1 | > 250 | 3.78 (≈ 7.51 µM) | 1.76 (≈ 3.5 µM) | 3.78 (≈ 7.51 µM) | 3.78 (≈ 7.51 µM) | 9.53 (≈ 18.9 µM) | –
CN(C)CCCNc1nc2cc([N+](=O)[O-])ccc2nc1NCc1ccccc1Br | > 230 | > 230 | 2.76 (≈ 6.01 µM) | 3.45 (≈ 7.51 µM) | 4.59 (≈ 9.99 µM) | 51.9 (≈ 113 µM) | selectivity ratio [9]: 15
CN(C)CCCNc1nc2cc([N+](=O)[O-])ccc2nc1NCc1cc(C(F)(F)F)cc(C(F)(F)F)c1 | > 250 | > 250 | 1.81 (≈ 3.5 µM) | 1.03 (≈ 1.99 µM) | 0.52 (≈ 1.01 µM) | 4.32 (≈ 8.36 µM) | KSV (DNA [3]): 2 ×10⁴ /M; Ka (Calf thymus DNA [5]): 9.9 ×10⁴ /M; Activity (Calf thymus DNA [6]): Dose-dependent effect; Activity [11]: Active; Activity (Calf thymus DNA [7]): Dose-dependent effect; inhibition (DNA [8]): Dose-dependent effect; Activity [12]: Active
CN(C)CCCNc1nc2cc([N+](=O)[O-])ccc2nc1NCc1cc(F)cc(C(F)(F)F)c1 | > 235 | 35 (≈ 75 µM) | 2.33 (≈ 5 µM) | 0.93 (≈ 1.99 µM) | 1.63 (≈ 3.49 µM) | 2.67 (≈ 5.72 µM) | –
O=[N+]([O-])c1ccc2nc(NCc3ccc(C(F)(F)F)cc3)c(N3CCNCC3)nc2c1 | 10.8 (≈ 25 µM) | 4.32 (≈ 9.99 µM) | 4.32 (≈ 9.99 µM) | 3.03 (≈ 7.01 µM) | 4.32 (≈ 9.99 µM) | 9.61 (≈ 22.2 µM) | –
CN(C)CCCNc1nc2cc([N+](=O)[O-])ccc2nc1NCc1ccccc1C(F)(F)F | > 224 | 68.3 (≈ 152 µM) | 2.91 (≈ 6.49 µM) | 3.36 (≈ 7.49 µM) | 2.24 (≈ 4.99 µM) | 24.7 (≈ 55 µM) | –
O=[N+]([O-])c1ccc2nc(NCc3ccc(C(F)(F)F)cc3)c(N3CCCCC3)nc2c1 | > 200 | > 200 | > 200 | > 200 | > 200 | > 200 | Activity (Calf thymus DNA [13]): inactive; Activity (Calf thymus DNA [14]): inactive; Activity [15]: inactive; Activity (Calf thymus DNA [5]): inactive; solubility [16]: Soluble; Activity (DNA [17]): inactive

Continued, in another order:

MIC (Pseudomonas aeruginosa) [µg/mL] | MIC (Escherichia coli) [µg/mL] | MIC [1] [µg/mL] | MIC (Staphylococcus aureus) [µg/mL] | MIC [2] [µg/mL] | Compound | IC50 (HEK293) [µg/mL] | further results
> 200 | > 200 | 6.16 (≈ 15 µM) | 8.21 (≈ 20 µM) | 6.16 (≈ 15 µM) | COc1ccccc1CNc1nc2ccc([N+](=O)[O-])cc2nc1NCCCN(C)C | 36.1 (≈ 88 µM) | –
> 200 | > 200 | 4.1 (≈ 9.99 µM) | 10.3 (≈ 25 µM) | 5.13 (≈ 12.5 µM) | COc1ccc(CNc2nc3ccc([N+](=O)[O-])cc3nc2NCCCN(C)C)cc1 | 38.6 (≈ 94 µM) | –
> 200 | 86.3 (≈ 217 µM) | 3.98 (≈ 9.99 µM) | 7.97 (≈ 20 µM) | 5.98 (≈ 15 µM) | CN(C)CCCNc1nc2cc([N+](=O)[O-])ccc2nc1NCc1ccc(F)cc1 | 4.28 (≈ 10.7 µM) | Activity [10]: Active
> 230 | 4.59 (≈ 9.99 µM) | 2.29 (≈ 4.99 µM) | 3.45 (≈ 7.51 µM) | 3.45 (≈ 7.51 µM) | CN(C)CCCNc1nc2cc([N+](=O)[O-])ccc2nc1NCc1ccc(Br)cc1 | 9.63 (≈ 21 µM) | –
> 207 | > 207 | 2.49 (≈ 6 µM) | 3.11 (≈ 7.5 µM) | 6.22 (≈ 15 µM) | CN(C)CCCNc1nc2cc([N+](=O)[O-])ccc2nc1NCc1ccc(Cl)cc1 | 10.7 (≈ 25.9 µM) | –
13.8 (≈ 30 µM) | 4.59 (≈ 9.99 µM) | 2.29 (≈ 4.99 µM) | 4.59 (≈ 9.99 µM) | 2.29 (≈ 4.99 µM) | CN(C)CCCNc1nc2cc([N+](=O)[O-])ccc2nc1NCc1cccc(Br)c1 | 3.66 (≈ 7.97 µM) | –
> 200 | 110 (≈ 279 µM) | 2.76 (≈ 7 µM) | 5.92 (≈ 15 µM) | 3.94 (≈ 9.99 µM) | Cc1ccc(CNc2nc3ccc([N+](=O)[O-])cc3nc2NCCCN(C)C)cc1 | 15.8 (≈ 40 µM) | –
> 200 | 21 (≈ 19.1 µM) | 0.07 (≈ 0.0636 µM) | 0.04 (≈ 0.0363 µM) | 0.02 (≈ 0.0182 µM) | CS[C@@H]1SC[C@H]2C(=O)N(C)[C@@H](C(C)C)C(=O)OC[C@@H](NC(=O)c3cnc4ccccc4n3)C(=O)N[C@@H](C)C(=O)N(C)[C@@H]1C(=O)N(C)[C@@H](C(C)C)C(=O)OC[C@@H](NC(=O)c1cnc3ccccc3n1)C(=O)N[C@@H](C)C(=O)N2C | 0.014 (≈ 0.0127 µM) | –
57 (≈ 150 µM) | 114 (≈ 300 µM) | 7.6 (≈ 20 µM) | 11.4 (≈ 30 µM) | 13.3 (≈ 35 µM) | CN(C)CCCNc1nc2cc([N+](=O)[O-])ccc2nc1NCc1ccccc1 | 2.74 (≈ 7.2 µM) | –
> 200 | 75.6 (≈ 192 µM) | 6.9 (≈ 17.5 µM) | 4.93 (≈ 12.5 µM) | 7.89 (≈ 20 µM) | Cc1ccccc1CNc1nc2ccc([N+](=O)[O-])cc2nc1NCCCN(C)C | 27.6 (≈ 70 µM) | –
> 240 | 7.24 (≈ 15 µM) | 1.69 (≈ 3.5 µM) | 1.69 (≈ 3.5 µM) | 0.96 (≈ 1.99 µM) | CN(C)CCCNc1nc2cc([N+](=O)[O-])ccc2nc1NCc1ccc(Cl)c(C(F)(F)F)c1 | 3.26 (≈ 6.75 µM) | –
